From article PMC2661818 (Psychopharmacology, 2008)
Counter-ions that a name gives are not always drawn. Like-named read-outs stand apart in the source and are kept apart here.

What was measured:
[1] = system: rats trained to discriminate 10 mg/kg cocaine, IP from saline; type: in vivo, Sprague—Dawley rats; details: for Maximal cocaine responding: SEM in parentheses; for Maximal levels of cocaine responding: in each/all rearing groups (BMS, AFR, LMS)
Outline: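 Adult Sprague–Dawley rats (6 per rearing condition per sex) from BMS, LMS or AFR rearing, trained at 10 mg/kg IP (15-min pretreatment) vs saline. Tests: 10 consecutive responses on either manipulandum gave a pellet. Novel training-drug doses (0.56–18 mg/kg) in random order; pretreatment 1–120 min. Group mean % drug responding: ≥80% full, ≤20% saline-like. Rates as % of vehicle.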

[2] = system: rats discriminating cocaine injections; details: cited from earlier work; for Cocaine-like responding (partial): ref Witkin et al. 1991; for Substitution for the cocaine cue: reduced training dose (3.0 mg/kg cocaine), ref Terry et al. 1994
[3] = rat, IP injection, cited from earlier work
[4] = system: rats; details: ref Moffett et al. (2006a), cited from earlier work
[5] = system: c-Fos; experiment: Cocaine-induced c-Fos expression; type: in vivo, Sprague—Dawley rats; details: 10 mg/kg IP, 14 days
[6] = Plasma cocaine assessment by LC/MS/MS; type: in vivo, Sprague—Dawley rats; details: males, 10 mg/kg IP
[7] = females, all rearing conditions

Fc1ccc(C(OCCN2CCN(CCCc3ccccc3)CC2)c2ccc(F)cc2)cc1 [GBR12909, GBR12909 bismesylate hydrate]
Doses producing more cocaine-like responding ([1]; females, AFR): 5.6 to 18 mg/kg
Maximal cocaine responding ([1]; females, AFR): 80.28%
Maximal cocaine responding ([1]; females, BMS): 99.64%
Doses producing more partial responding ([1]; females, LMS): 3.2 to 10 mg/kg
Maximal cocaine responding ([1]; females, LMS): 83.39%
Effect on rate of responding [1, 7]: dose dependently decreased
Generalization profile ([1]; males, AFR, two lowest doses (1.0–3.2 mg/kg)): partial cocaine responding
Generalization profile ([1]; males, BMS and LMS, two lowest doses (1.0–3.2 mg/kg)): saline responding
Effect on rate of responding ([1]; males, all rearing conditions): dose dependently decreased rate of responding

Oc1cc2c(cc1O)C(c1ccccc1)CNCC2 (stereo not shown) [SKF38393, SKF38393 hydrobromide]
Cocaine-like responding (partial) ([2]; 10 mg/kg cocaine training dose): 20–80%
Substitution for the cocaine cue [2]: substitute fully
Effect on rate of responding [1, 7]: dose dependently decreased
Maximal levels of cocaine responding ([1]; females): approximately 50%
Generalization profile ([1]; males, AFR and LMS, 18 mg/kg): partial generalization
Maximal cocaine responding ([1]; males, AFR): 81.41%
Rates of responding (disrupted) ([1]; males, BMS and AFR groups, 32 mg/kg): < 0.20 mean responses per second
Maximal cocaine responding ([1]; males, BMS): 95.68%
Maximal cocaine responding ([1]; males, LMS): 83.52%
Effect on rate of responding ([1]; males, all rearing conditions): dose-dependent decreases in rates
Generalization profile ([1]; males, all rearing conditions, 10 mg/kg): partial generalization

COC(=O)[C@H]1[C@@H](OC(=O)c2ccccc2)C[C@@H]2CC[C@H]1N2C [cocaine, Cocaine hydrochloride]
Time to peak plasma ([3]; ref Misra et al. 1974): 4 h
Elimination half-life (t1/2) ([3]; ref Nayak et al. 1976): 48 to 60 min
Self-administration ([4]; BMS rats): did not self administer cocaine above saline levels at any dose tested
Dose at which self-administration was acquired ([4]; LMS rats): 0.0625 mg/kg/infusion
Fos-IR, cocaine- vs saline-treated ([5]; AFR females, NAcc Core and central CPu): significantly greater Fos-IR
c-Fos expression, cocaine- vs saline-treated ([5]; AFR males, central and dorsomedial CPu): trend for significantly greater c-Fos expression
c-Fos expression, cocaine- vs saline-treated ([5]; BMS males and females, any brain region examined): never statistically significant differences
c-Fos, cocaine- vs saline-treated ([5]; LMS males, ICjM): showed significance
Effect on rate of responding [1, 7]: dose dependently decreased rate of responding
Effect on rate of responding ([1]; males, all rearing conditions): did not have an effect on rate of responding
Cocaine-appropriate responding as a function of dose ([1]; novel doses 0.56–18 mg/kg, all groups): dose-dependent increases in cocaine-appropriate responding
Plasma cocaine levels, effect of time [6]: decreasing from 15 to 60 min

CCCN1CCC[C@@H]2Cc3n[nH]cc3C[C@H]21 [quinpirole, quinpirole hydrochloride]
Generalization to the cocaine cue ([2]; 10 mg/kg cocaine training dose, ref Barrett and Appel 1989, Callahan et al. 1991, Callahan and Cunningham 1993): full generalization
Cocaine-like responding (partial) ([2]; 10 mg/kg cocaine training dose): 20–80%
Substitution for the cocaine cue [2]: substitute fully
Generalization profile ([1]; females, all groups, doses of 0.061–0.18 mg/kg): intermediate levels of responding
Effect on rate of responding [1, 7]: dose dependently decreased
Maximal levels of cocaine responding ([1]; females): ~80%
Generalization profile ([1]; males, LMS, all doses except 0.125 mg/kg): only partial generalization
Effect on rate of responding ([1]; males, all rearing conditions): dose dependently decreased the number of responses
